Key:
Cannabinoid receptor 1 [1] = target: T1, Cannabinoid receptor 1 (Homo sapiens, UniProt P21554); assay: Agonist activity at human CB1 receptor expressed in CHO cells assessed as suppression of forskolin-stimulated cAMP accumulation; type: functional, cell-based
Outline: (§1)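 Forskolin-induced cAMP measured in CHO cells expressing human CB1 or CB2. EC50 from a logistic fit of the concentration–response curve. Emax taken as the maximum of the dose–response. Means of n = 2–20 independent measurements.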

Cannabinoid receptor 1 [2] = target: T1, Cannabinoid receptor 1; assay: Agonist activity at human CB1 expressed in CHO cells receptor assessed as suppression of forskolin-stimulated cAMP accumulation relative to control; type: functional, cell-based
Outline: (§2)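 CHO cells expressing human CB1 or CB2. Read-out was suppression of forskolin-induced cAMP production in whole cells. Emax was taken as the maximum of the dose–response curve. Values are means of n = 2–20 independent measurements, derived by logistic fit.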

Cannabinoid receptor 2 [3] = target: T2, Cannabinoid receptor 2 (Homo sapiens, UniProt P34972); assay: Agonist activity at human CB2 receptor expressed in CHO cells assessed as suppression of forskolin-stimulated cAMP accumulation; type: functional, cell-based; outline: as §1
Cannabinoid receptor 1 [4] = target: T1, Cannabinoid receptor 1; assay: Agonist activity at human CB1 receptor expressed in SF9 cells assessed as inhibition of CP-55940-stimulated GTP binding
Outline: (§3)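 Sf9 membranes co-expressing hCB1 or hCB2 with Gαi3 (Bmax 1.7 pmol/ml). Europium-GTP (10 nM) binding in 50 mM Hepes, 0.1% BSA, 10 mM MgCl2, 150 mM NaCl, GDP, 0.0005% saponin, 1% DMSO. Compound tested from 0.01 nM upward. Incubated 45 min at room temperature, then filtered and washed; fluorescence read at 615 nm. 3 micromolar CP55940 defines 100% efficacy.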

Cannabinoid receptor 2 [5] = target: T2, Cannabinoid receptor 2; assay: Agonist activity at human CB2 receptor expressed in SF9 cells assessed as inhibition of CP-55940-stimulated GTP binding relative to control
Outline: (§4)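 Sf9 insect-cell membranes co-expressing hCB1 or hCB2 with Gαi3 (Bmax 1.7 pmol/ml). Compound added in 50 mM Hepes/0.1% BSA to buffer with 10 mM MgCl2, 150 mM NaCl, GDP, 10 nM GTP-Europium and 0.0005% saponin. Final DMSO was 1%. Incubated 45 min at room temperature, then filtered, washed and read by fluorescence at 615 nm. 3 µM CP55940 set 100% efficacy. Logistic fit, n = 2–20.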

Cannabinoid receptor 2 [6] = target: T2, Cannabinoid receptor 2; assay: Agonist activity at human CB2 receptor expressed in SF9 cells assessed as inhibition of CP-55940-stimulated GTP binding; outline: as §3
Cannabinoid receptor 1 [7] = target: T1, Cannabinoid receptor 1; assay: Agonist activity at human CB1 receptor expressed in SF9 cells assessed as inhibition of CP-55940-stimulated GTP binding relative to control; outline: as §4
Cannabinoid receptor 2 [8] = target: T2, Cannabinoid receptor 2; assay: Agonist activity at human CB2 receptor expressed in CHO cells assessed as suppression of forskolin-stimulated cAMP accumulation relative to control; type: functional, cell-based; outline: as §2
Cannabinoid receptor 1 [9] = target: T1, Cannabinoid receptor 1; assay: Agonist activity at human CB1 receptor relative to control; type: functional
Cannabinoid receptor 1 [10] = target: T1, Cannabinoid receptor 1; assay: Agonist activity at human CB1 receptor; type: functional
Cannabinoid receptor 2 [11] = target: T2, Cannabinoid receptor 2; assay: Agonist activity at human CB2 receptor; type: functional
Cannabinoid receptor 2 [12] = target: T2, Cannabinoid receptor 2; assay: Agonist activity at human CB2 receptor relative to control; type: functional
[13] = Protein binding in rat plasma; type: ADME, cell-free; conditions: read-out: PPB (converted)
[14] = Oral bioavailability in Sprague-Dawley rat at 10 mg/kg; type: ADME, organism-based; conditions: in vivo
Outline: (§5)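 Oral dose of 10 mg/kg in a 2% HPMC, 1% Tween 80 vehicle given to Sprague–Dawley rats; n = 3 animals.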

[15] = Clearance in Sprague-Dawley rat at 0.5 mg/kg, iv; type: ADME, organism-based; set-up: dose 0.5 mg/kg, route intravenous; conditions: in vivo
Outline: (§6)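 Single intravenous dose of 0.5 mg/kg given as a solution in DMSO to Sprague–Dawley rats; n = 2 animals.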

[16] = Cmax in Sprague-Dawley rat at 10 mg/kg, po; type: ADME, organism-based; set-up: dose 10 mg/kg, route oral; conditions: in vivo; outline: as §5
[17] = Protein binding in human plasma; type: ADME, cell-free; conditions: read-out: PPB (converted)
[18] = AUC (0 to infinity) in Sprague-Dawley rat at 10 mg/kg, po; type: ADME, organism-based; set-up: time infinity, dose 10 mg/kg, route oral; conditions: plasma; outline: as §5
[19] = Half life in Sprague-Dawley rat at 0.5 mg/kg, iv; type: ADME, organism-based; set-up: dose 0.5 mg/kg, route intravenous; conditions: in vivo; outline: as §6
[20] = Intrinsic clearance in human liver microsomes; type: ADME, Microsome
[21] = Intrinsic clearance in rat liver microsomes; type: ADME, Microsome
[22] = Volume of distribution at steady state in Sprague-Dawley rat at 0.5 mg/kg, iv; type: ADME, organism-based; set-up: dose 0.5 mg/kg, route intravenous; conditions: in vivo, read-out: Vdss; outline: as §6
Rattus norvegicus = assay: Tmax in Sprague-Dawley rat at 10 mg/kg, po; type: ADME, organism-based; set-up: dose 10 mg/kg, route oral; conditions: in vivo; outline: as §5
Homo sapiens = species: Homo sapiens; assay: Selectivity for human CB2 receptor over human CB1 receptor

T2 sequence (P34972 whole entry): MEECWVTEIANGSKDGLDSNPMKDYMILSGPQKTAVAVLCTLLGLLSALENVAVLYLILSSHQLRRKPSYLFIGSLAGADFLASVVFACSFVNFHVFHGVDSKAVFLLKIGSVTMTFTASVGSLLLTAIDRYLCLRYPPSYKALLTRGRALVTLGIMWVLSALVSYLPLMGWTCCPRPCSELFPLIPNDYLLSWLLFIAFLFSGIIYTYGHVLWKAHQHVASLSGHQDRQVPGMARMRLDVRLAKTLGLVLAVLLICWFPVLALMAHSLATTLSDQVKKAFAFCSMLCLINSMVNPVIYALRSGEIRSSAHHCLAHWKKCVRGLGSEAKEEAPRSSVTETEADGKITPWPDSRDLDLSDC
T1 sequence (P21554 whole entry): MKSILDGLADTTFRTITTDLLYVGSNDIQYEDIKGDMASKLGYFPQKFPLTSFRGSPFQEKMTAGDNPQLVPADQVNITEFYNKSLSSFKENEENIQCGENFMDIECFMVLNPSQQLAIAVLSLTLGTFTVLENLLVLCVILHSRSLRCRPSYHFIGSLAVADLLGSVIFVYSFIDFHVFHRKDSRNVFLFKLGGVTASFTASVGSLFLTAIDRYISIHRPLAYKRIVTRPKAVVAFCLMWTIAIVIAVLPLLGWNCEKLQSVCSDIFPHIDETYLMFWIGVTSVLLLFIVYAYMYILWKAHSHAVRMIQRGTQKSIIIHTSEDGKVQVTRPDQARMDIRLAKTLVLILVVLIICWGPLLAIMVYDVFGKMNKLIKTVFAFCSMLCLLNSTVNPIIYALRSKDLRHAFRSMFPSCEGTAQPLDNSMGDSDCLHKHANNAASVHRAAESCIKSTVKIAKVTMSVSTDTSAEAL

SMILES	EC50 (Cannabinoid receptor 1 [1]) [nM]	Emax (Cannabinoid receptor 1 [2]) [%]	EC50 (Cannabinoid receptor 2 [3]) [nM]	EC50 (Cannabinoid receptor 1 [4]) [nM]	Emax (Cannabinoid receptor 2 [5]) [%]	EC50 (Cannabinoid receptor 2 [6]) [nM]	Emax (Cannabinoid receptor 1 [7]) [%]	Emax (Cannabinoid receptor 2 [8]) [%]	further results
CC(C)(C)c1cc(NC(=O)C(C)(C)S(=O)(=O)c2ccc(Cl)cc2)no1	> 2000	23	11	1920	99	29	57	85	–
Cc1ccccc1-c1nnc(NC(=O)C(C)(C)S(=O)(=O)c2ccc(Cl)cc2)s1	–	–	–	1650	81	189	48	–	–
CC(C)(C(=O)Nc1cnc2ccccc2c1)S(=O)(=O)c1ccc(F)cc1Cl	–	–	–	> 10000	108	104	7	–	–
CC(C)(C(=O)Nc1ccc(Cl)c(-c2ccco2)c1)S(=O)(=O)c1ccc(Cl)cc1	230	98	5	96	101	4	82	101	–
CCn1c2ccccc2c2cc(NC(=O)C3(S(=O)(=O)c4ccccc4)CC3)ccc21	–	–	–	–	–	–	–	–	Emax (Cannabinoid receptor 1 [9]): 40%; EC50 (Cannabinoid receptor 1 [10]): 390 nM; EC50 (Cannabinoid receptor 2 [11]): 8 nM; Emax (Cannabinoid receptor 2 [12]): 95%
Cn1nc(C(C)(C)C)cc1NC(=O)C(C)(C)S(=O)(=O)c1ccc(Cl)cc1	> 2000	12	25	223000	104	26	37	92	fraction unbound [13]: 0.06; bioavailability [14]: 43%; clearance [15]: 20 mL/min/kg; Cmax [16]: 971 ng/mL; fraction unbound [17]: 0.064; AUC(0-inf) [18]: 3570 ng·h/mL; half-life [19]: 1.9 h; microsomal CLint [20]: 14 µL/min/mg; microsomal CLint [21]: 20 µL/min/mg; Vd [22]: 2 L/kg; Tmax (Rattus norvegicus): 0.67%
CC(C)(C(=O)NCc1ccc(F)c(Cl)c1)S(=O)(=O)c1ccc(Cl)cc1	–	–	–	> 10000	76	1300	2	–	–
CC(C)(C(=O)NCc1ccccc1)S(=O)(=O)c1ccc(Cl)cc1	–	–	–	> 10000	0	> 10000	7	–	–
CC(C)(C(=O)Nc1ccc(C(F)(F)F)cc1)S(=O)(=O)c1ccc(Cl)cc1	> 1000	19	57	> 10000	77	115	14	93	–
CC1(c2nnc(NC(=O)C(C)(C)S(=O)(=O)c3ccc(Cl)cc3)s2)CCOC1 (stereo not given)	–	–	–	> 10000	99	216	10	–	–
COc1ccc(S(=O)(=O)C(C)(C)C(=O)Nc2cnc3ccccc3c2)c(Cl)c1	–	–	–	> 10000	91	148	12	–	–
Cc1cc(NC(=O)C(C)(C)S(=O)(=O)c2ccc(Cl)cc2)no1	–	–	–	> 10000	19	3860	1	–	–
CC(C)(C(=O)Nc1ccc(Cl)cc1OC(F)(F)F)S(=O)(=O)c1ccc(Cl)cc1	–	–	–	> 10000	44	1620	2	–	–
CC(C)(C(=O)Nc1ccc(Cl)cc1C#N)S(=O)(=O)c1ccc(Cl)cc1	–	–	–	> 10000	14	> 10000	0	–	–
CC(C)(C(=O)Nc1cccc(C(F)(F)F)c1)S(=O)(=O)c1ccc(Cl)cc1	> 1000	21	35	> 10000	89	170	15	93	–
Cc1ccc(-c2cncc(NC(=O)C(C)(C)S(=O)(=O)c3ccc(Cl)cc3)c2)s1	331	106	5	322	102	9	80	99	–
CC(C)(C(=O)Nc1cnc2ccccc2c1)S(=O)(=O)c1ccc(C(F)(F)F)cc1	82	93	8	710	88	96	86	96	Selectivity ratio (Homo sapiens): 10
CC(C)(C(=O)Nc1cnc2ccccc2c1)S(=O)(=O)c1ccc(F)cc1	> 2000	19	33	2780	102	109	22	97	–
CCn1c2ccccc2c2cc(NC(=O)CCc3nc(-c4ccccc4F)no3)ccc21	–	–	–	–	–	–	–	–	Emax (Cannabinoid receptor 1 [9]): 2%; EC50 (Cannabinoid receptor 1 [10]): > 2000 nM
CC(C)(C(=O)Nc1cnc2ccccc2c1)S(=O)(=O)c1ccc(Cl)cc1	> 1000	47	13	1680	90	57	47	93	–
CC(C)(C(=O)Nc1ccc(Cl)c(Br)c1)S(=O)(=O)c1ccc(Cl)cc1	–	–	–	> 10000	77	86	7	–	–
CC(C)(C(=O)Nc1ccc(Cl)c(C(F)(F)F)c1)S(=O)(=O)c1ccc(Cl)cc1	> 2000	39	5	700000	102	20	22	96	fraction unbound [13]: 0.003; bioavailability [14]: 52%; clearance [15]: 9 mL/min/kg; Cmax [16]: 560 ng/mL; fraction unbound [17]: 0.002; AUC(0-inf) [18]: 9680 ng·h/mL; half-life [19]: 14 h; microsomal CLint [20]: 14 µL/min/mg; microsomal CLint [21]: 14 µL/min/mg; Vd [22]: 9.3 L/kg; Tmax (Rattus norvegicus): 1.7%
CC(C)(C(=O)Nc1cnc2ccccc2c1)S(=O)(=O)c1ccc(C(F)(F)F)cc1Cl	> 2000	41	73	1570	94	19	71	94	–
O=C(Nc1cnc2ccccc2c1)C1(S(=O)(=O)c2ccccc2)CC1	–	–	–	–	–	–	–	–	Emax (Cannabinoid receptor 1 [9]): 6%; EC50 (Cannabinoid receptor 1 [10]): > 10000 nM; EC50 (Cannabinoid receptor 2 [11]): 4 nM; Emax (Cannabinoid receptor 2 [12]): 31%
Cc1cnc(NC(=O)C(C)(C)S(=O)(=O)c2ccc(Cl)cc2)s1	–	–	–	> 10000	4	> 10000	7	–	–

Source: ChEMBL document CHEMBL1139336, “Discovery of alpha-amidosulfones as potent and selective agonists of CB2: synthesis, SAR, and pharmacokinetic properties” (Bioorg Med Chem Lett, 2009)
